# HKDC1 inh = blocks human hexokinase HKDC1 activity; AID 493160; recombinant HKDC1, G6PDH/diaphorase resazurin coupled fluorescence; inhibition, % at 20 µM; 0.16% of 340,000 active; Q2TB90;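 active = inhibition above about 35% when tested at 20 µM, limit read from the data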;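 note: plate controls were DMSO wells with enzyme for no effect and DMSO wells lacking enzyme for full effect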
#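 Incubation: 90 min at room temperature in dark / Material: recombinant HKDC1 (HK5) hexokinase enzyme, produced in-house / Quantity: enzyme 5 µg/mL final / Compound: one dose of 20 µM, 1% DMSO / Reagent: glucose and ATP substrates / Buffer or medium: Tris pH 8.0 buffer with MgCl2, Tween-20, BSA, BME / Technique: resorufin fluorescence at 613 nm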
# M18AAP inhibitor = blocks P. falciparum M18 aspartyl aminopeptidase; recombinant PfM18AAP, H-Glu-NHMec fluorogenic cleavage; inhibition, % at 7.35 µM; 1.2% of 290,000 active;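 active = inhibition above the campaign mean inhibition over all tested compounds plus 3 SD, cut at about 28% in these data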;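 note: 0% = plate median of test compound wells and 100% = 2 mM ZnCl2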
# PfGluPho inh = PfG6PD (Plasmodium falciparum) enzyme inhibition | PfGluPho enzyme, NADPH resazurin-diaphorase fluorescence | inhibition, % at 20 µM | 0.78% of 350,000 active | AID 504690;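 active = inhibition reaching at least a set limit at 20 µM in the primary screen, cut at about 59% in these data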;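 note: 0% = DMSO wells with substrate and 100% = DMSO wells lacking glucose-6-phosphate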
# Neddylation inh = blocks human cullin neddylation. P61081+Q13564. TR-FRET cullin neddylation, biochemical. inhibition, % at 25 µM. 0.58% of 360,000 active. AID 651699; in the data active = inhibition above about 36%
# Target sequence (P61081 whole entry, looked up): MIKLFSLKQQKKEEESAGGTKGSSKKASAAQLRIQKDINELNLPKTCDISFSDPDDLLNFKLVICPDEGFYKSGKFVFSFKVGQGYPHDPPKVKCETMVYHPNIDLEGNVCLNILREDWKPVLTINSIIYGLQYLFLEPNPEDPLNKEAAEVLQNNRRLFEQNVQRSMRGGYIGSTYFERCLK
# Target sequence (Q13564 whole entry, looked up): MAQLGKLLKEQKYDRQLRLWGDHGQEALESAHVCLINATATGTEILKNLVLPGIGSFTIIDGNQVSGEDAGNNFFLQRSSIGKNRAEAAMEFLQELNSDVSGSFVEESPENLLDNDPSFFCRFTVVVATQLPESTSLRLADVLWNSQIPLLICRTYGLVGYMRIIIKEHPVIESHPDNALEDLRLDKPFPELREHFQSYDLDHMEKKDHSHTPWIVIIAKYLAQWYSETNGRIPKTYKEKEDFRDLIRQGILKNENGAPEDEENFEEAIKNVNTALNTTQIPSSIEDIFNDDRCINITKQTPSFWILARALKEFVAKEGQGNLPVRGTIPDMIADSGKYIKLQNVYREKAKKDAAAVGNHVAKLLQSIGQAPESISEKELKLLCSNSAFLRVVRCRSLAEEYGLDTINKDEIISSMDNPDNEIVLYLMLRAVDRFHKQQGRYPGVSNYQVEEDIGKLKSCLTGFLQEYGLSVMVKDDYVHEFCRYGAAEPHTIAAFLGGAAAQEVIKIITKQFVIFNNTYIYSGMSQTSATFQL
# * marks the source's active call; other numbers are inactive results; i = inactive; / = no result given. The list is not random: actives were taken first. Their share in the collection is about 2.2%.
SMILES,HKDC1 inh,M18AAP inhibitor,PfGluPho inh,Neddylation inh
CCC1=NN2C(=N)/C(=C\c3ccc(SCc4ccco4)o3)C(=O)N=C2S1,14,30*,21,-18
COc1ccc2nc(NC(=O)c3ccco3)sc2c1,1,8,-18,48*
COc1cccc(NC(=O)C2(C)CCN2Cc2ccccc2OC(F)F)c1 (stereo unspecified),/,/,/,2
N#CC1=C(N)C(C#N)(C#N)[C@H](c2c(F)cccc2F)[C@H]2CC3(CC=C12)OCCO3,11,10,-2,-10
COc1ccc(N2CCN(c3ccc(NC(=O)/C=C\C(=O)O)cc3)CC2)cc1,0,31*,25,-10
C/C(=C\C(=O)c1ccccc1)NNc1nc2ccccc2s1,7,26,-2,-8
CC(=Nc1cccc(O)c1)c1sc2ccccc2c1O,0,31*,-9,12
Cc1ccc(NC(=O)c2ncn[nH]2)cc1,-6,5,-5,0
Clc1cccc(C2Nc3cccc4cccc(c34)N2)c1,10,32*,21,7
CN(C)c1ccc(NC(=O)CSc2nnc(-c3ccco3)c(-c3ccco3)n2)cc1,17,31*,56,-4
N#Cc1ccsc1NC(=O)C1CCN(S(=O)(=O)c2cccs2)CC1,4,/,5,5
CCNc1oc(/C=C/c2ccc(OCC)cc2)nc1C#N,-4,3,-3,47*
Cc1ccc2nc(-c3ccc4c(c3)OCCO4)cc(C(=O)O)c2c1,0,-5,10,38*
Oc1ccc(-c2cnns2)c(O)c1,45*,99*,44,0
CCOC(=O)c1c(C)[nH]c(C(=O)CN(C)CC(=O)Nc2ccccc2C(F)(F)F)c1C,-1,/,18,3
CC[n+]1c(/C=C/N(C)c2ccccc2)oc2ccc(Cl)cc21,-19,27,29,-15
COc1cccc(NC(=O)c2cccc(NC(=O)c3ccco3)c2)c1,/,/,1,21
C[C@@H](CO)NC(=O)c1ccc2c3n(nc2c1)-c1ccc(Cl)cc1CO3,2,/,17,26
Cc1ccc2c(c1)COc1c3ccc(C(=O)N[C@@H](C)CO)cc3nn1-2,-2,/,6,54*
Cc1[nH]c(=S)c(C#N)c(-c2ccccc2)c1C(=O)Nc1ccccc1,-1,28*,27,3
CCc1cc2c3c(c(=O)oc2cc1OC(C)C(=O)O)CCCC3 (stereo unspecified),-2,1,-17,/
COc1ccc(OC(C)C(=O)N(C)Cc2nc(-c3ccc(OC)cc3)no2)cc1 (stereo unspecified),-2,-10,-8,-3
CC(=O)N1c2ccc(S(=O)(=O)NCC3CCC(C(=O)NC4CCCCC4C)CC3)cc2CC1C (stereo unspecified),-6,0,-1,1
COC(=O)NNC(=O)COc1ccc(Br)c(C)c1,-4,-6,7,-4
Cc1n[nH]c(=S)n1/N=C/c1ccccc1,-1,15,14,5
SMILES,HKDC1 inh,M18AAP inhibitor,PfGluPho inh,Neddylation inh
CCCCCN(C(=O)CCC(=O)OC(C)C(=O)NC1CCCCC1)c1c(N)n(CCCC)c(=O)[nH]c1=O (stereo unspecified),0,/,-4,0
Cc1nn(CC(=O)NC2CCS(=O)(=O)C2)c(C)c1[N+](=O)[O-] (stereo unspecified),1,/,-2,0
Nc1nc(-c2ccccc2)nc2nonc12,/,/,0,11
O=C(c1ccco1)N1N=C(c2cccs2)CC1c1ccccc1O (stereo unspecified),-2,-4,11,54*
CNC(=O)c1c(NC(=O)c2ccc(S(=O)(=O)N3CCCC3)cc2)sc2c1CCN(C(C)C)C2,/,32*,/,/
Cc1cc(Cl)ccc1OCC(=O)N1CCCN(C(=O)COc2ccc(Cl)cc2C)CC1,-4,3,7,-2
O=[N+]([O-])c1cccc(N/N=C/c2cccc(O)c2O)c1,12,42*,58,-4
CN1CCN(c2cc(N3CCN(C(=O)c4ccco4)CC3)c3c4c(onc24)-c2ccccc2C3=O)CC1,21,16,74*,-26
Cc1c(Cl)cccc1NC(=O)Cn1c(CCC(=O)O)ccc1-c1ccccc1,-3,12,-8,4
CCOC(=O)C1=C(CS(=O)(=O)c2ccc(F)c(C)c2)NC(=O)NC1c1ccc(O)c(O)c1 (stereo unspecified),-3,75*,9,1
Nc1ccc2nc(-c3ccccn3)[nH]c2c1,14,3,19,27
CN1CCN(C(=O)c2cc3c(=O)n4ccccc4nc3s2)CC1,3,29*,4,/
CCOC(=O)c1[nH]c2ccc(C)cc2c1NC(=O)CN1CCCCC1,-1,0,-1,36
O=c1cc(C(F)(F)F)[nH]c(=S)n1-c1ccccc1,-6,30*,56,-2
CCOC(=O)C1=C(COCCN)NC(C)=C(C(=O)OC)C1c1ccccc1Cl (stereo unspecified),0,/,-10,/
CCOC(=O)C1CCCN(C(=O)/C(=C/c2ccco2)NC(=O)c2ccccc2)C1 (stereo unspecified),-3,30*,-9,-2
CCOc1ccccc1-c1c2cc(O)c(=O)cc-2oc2cc(O)c(O)cc12,18,30*,-15,-5
COc1cc2c(cc1OC)C(CSc1ccccc1C(=O)O)=NC(C)(C)C2,-9,5,11,41*
Clc1ccc(-c2nc(N3CCOCC3)nc3ccccc23)cc1,-2,19,-7,44*
C#CCOCCOCCOCCNc1nc(N2CCN(C(=O)CCCCCCCCCCNC(=O)[C@H](CCCCN)n3cc(C)nn3)CC2)nc(N2CCN(C(=O)CCCCCCCCCCNC(=O)[C@H](CCCN=C(N)N)n3cc(C[C@@H](C)CC)nn3)CC2)n1,1,/,60*,/
COc1ccc(-c2nn(-c3ccccc3)cc2/C=N/NC(=O)c2ccc3c(c2)OCO3)cc1,/,6,/,/
O=C(CSc1nc2[nH]ncc2c(=O)n1-c1ccccc1)N1CCCCCC1,/,34*,/,/
CCOC(=O)c1ccc(NC(=S)N2CCN(c3ccc(N4CCOCC4)nn3)CC2)cc1,1,3,-3,/
CCN1C[C@@H]2[C@@H]3C(=O)N(C)C(=O)[C@@H]3[C@](Cc3ccccc3)(C1=O)N2C(=O)c1ccccc1,-4,/,-2,-12
O=[N+]([O-])c1ccc(S(=O)(=O)NN=Cc2ccc3c(c2)OCO3)cc1,-5,/,-15,-38
SMILES,HKDC1 inh,M18AAP inhibitor,PfGluPho inh,Neddylation inh
CCOC(=O)[C@]12CCCC=C1N(Cc1cccc3ccccc13)C(=O)[C@H](CC(=O)NCC1CCCCC1)C2,/,/,/,-1
COc1ccc(OC)c(C2CC(=O)N3CN(c4cccc(Cl)c4C)CSC3=C2C#N)c1 (stereo unspecified),12,38*,83*,-47
CCOc1ccc(/C=N/n2cc(-c3ccccc3)[nH]c2=S)cc1,-4,54*,42,30
Cc1ccsc1/C=N/NC(=O)Cc1ccc(Cl)cc1,-6,-7,13,-16
COc1cc2nc3n(c(=O)c2cc1OC)-c1ncccc1C(=O)NC3Cc1ccccc1 (stereo unspecified),/,/,-21,-3
N#C/C(=C\c1cn(Cc2ccc(C#N)cc2)c2ccccc12)C(=O)NCc1cccs1,6,-5,4,43*
CCOC(=O)C1=CNS(=O)(=O)NC1c1ccc(C(=O)OC)cc1 (stereo unspecified),-5,/,4,2
Cn1nccc1C(=O)N/N=C/c1c(O)ccc2ccccc12,-17,28*,-29,20
N#CCSc1nnc(COc2cccc3ccccc23)n1-c1ccccc1,1,-10,12,2
